In ChEMBL document CHEMBL1154819, “Synthesis and antiviral activity of boranophosphonate isosteres of AZT and d4T monophosphates” (Eur J Med Chem, 2010):
Active and inactive are the calls of the source. The calls are words filed in the database; no cut-off is given here.

How the values were obtained:
[1] = Cytotoxicity against human HuH5.2 cells up to 200 uM after 3 days by MTS assay; assay type: cell-based; details: huh-5-2, 72 h
Summary of the method: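 Parallel Huh-5-2 cultures were seeded at 7000 cells/well and treated like the replicon assay without luciferase reagents. Proliferation was measured 3 days after compound addition by MTS bioreduction to formazan, read in a plate reader.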

[2] = system: HEL; assay: Cytotoxicity against human HEL cells up to 200 uM after 3 days by MTS assay; assay type: cell-based; details: 72 h
[3] = system: Coxsackievirus B4; assay: Antiviral activity against Coxsackievirus B4 virus infected in human HeLa cells assessed as inhibition of virus-induced cytopathic effect up to 200 uM after 3 days; assay type: functional, organism-based
Summary of the method: (§1)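 Confluent cell monolayers in MEM with 10% FCS, 2 mM L-glutamine and 0.075% bicarbonate were inoculated with 100 times the 50% cell culture infective dose. Compounds were added after 1–2 h of virus adsorption. Cytopathic effect was scored microscopically at about 3 days as a percentage of untreated controls, and EC50 was read from graphical plots.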

[4] = system: Sindbis virus; assay: Antiviral activity against […] virus infected in african green monkey Vero cells assessed as inhibition of virus-induced cytopathic effect up to 200 uM after 3 days; assay type: functional, organism-based; summary of the method: as §1
[5] = system: Human alphaherpesvirus 2; assay: Antiviral activity against HSV2 infected in human HEL cells assessed as inhibition of virus-induced cytopathic effect up to 200 uM after 3 days; assay type: functional, organism-based; summary of the method: as §1
[6] = system: Human immunodeficiency virus 1; assay: Antiviral activity against HIV1 3B infected in human CEM cells at 400 uM after 4 to 5 days; assay type: functional, organism-based; details: CCRF-CEM
Summary of the method: (§2)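 CEM cells (4.5×10^5/ml) were infected at 100 CCID50 per ml, mixed 1:1 with compound dilutions and incubated at 37 °C. Giant-cell formation was scored microscopically after 4–5 days. EC50 is the concentration preventing syncytium formation by 50%.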

[7] = system: CCRF-CEM; assay: Cytotoxicity against human CEM cells at 400 uM after 3 days by MTS assay; assay type: cell-based; details: 72 h
[8] = system: Human alphaherpesvirus 1; assay: Antiviral activity against HSV1 infected in human HEL cells assessed as inhibition of virus-induced cytopathic effect up to 200 uM after 3 days; assay type: functional, organism-based; summary of the method: as §1
[9] = system: Punta Toro virus; assay: Antiviral activity against Punta Toro virus infected in african green monkey Vero cells assessed as inhibition of virus-induced cytopathic effect up to 200 uM after 3 days; assay type: functional, organism-based; summary of the method: as §1
[10] = system: Human immunodeficiency virus 2; assay: Antiviral activity against HIV2 ROD infected in human CEM cells at 400 uM after 4 to 5 days; assay type: functional, organism-based; details: ISOLATE ROD, CCRF-CEM; summary of the method: as §2
[11] = Chemical stability in PBS of pH 1.2 by HPLC; assay type: physicochemical; details: buffer
Summary of the method: (§3)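 Compound at an initial 0.1 mM was incubated at 37 °C in buffer at pH 1.2, 7.3 or 11.5. Timed aliquots were frozen at −80 °C and analysed directly by on-line precolumn-cleaning C18 HPLC (0.05 M TEAB to TEAB/CH3CN gradient). Half-lives of decomposition were calculated.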

[12] = system: Vaccinia virus; assay: Antiviral activity against Vaccinia virus infected in human HEL cells assessed as inhibition of virus-induced cytopathic effect up to 200 uM after 3 days; assay type: functional, organism-based; details: Orthopoxvirus vaccinia
[13] = system: Mammalian orthoreovirus 1; assay: Antiviral activity against Reovirus 1 infected in african green monkey Vero cells assessed as inhibition of virus-induced cytopathic effect up to 200 uM after 3 days; assay type: functional, organism-based; summary of the method: as §1
[14] = Chemical stability in PBS of pH 11.5 by HPLC; assay type: physicochemical; details: buffer; summary of the method: as §3
[15] = system: CCRF-CEM; assay: Stability in human CEM cells by HPLC; assay type: ADME, cell-based
Summary of the method: (§4)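 CEM-SS cells were washed in PBS, resuspended at 30×10^6 cells/mL in 10 mM Tris–HCl, 140 mM KCl (pH 7.4), sonicated and clarified at 10,000 g. Compound (0.1 mM initial) was incubated in the extract at 37 °C. Aliquots were frozen at −80 °C and analysed by on-line cleaning C18 HPLC to derive half-life.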

[16] = system: Human respirovirus 3; assay: Antiviral activity against Parainfluenza virus 3 infected in african green monkey Vero cells assessed as inhibition of virus-induced cytopathic effect up to 200 uM after 3 days; assay type: functional, organism-based; summary of the method: as §1
[17] = Cytotoxicity against human MAGI-CCR5 cells at 400 uM; assay type: cell-based; details: magi-ccr5, 400 µM
Summary of the method: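 MAGI-CCR5 cells were exposed to 0–400 µM compound. CC50 is the concentration inhibiting cell proliferation by 50%.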

[18] = Chemical stability in PBS of pH 7.3 by HPLC; assay type: physicochemical; details: buffer; summary of the method: as §3
[19] = system: Human immunodeficiency virus 1; assay: Antiviral activity against HIV1 NL4-3 infected in MAGI-CCR5 cells at 400 uM after 2 days; assay type: functional, organism-based
Summary of the method: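 HIV-1 NL4.3 stock came from 293T cells transfected with the molecular clone and was titred by p24. MAGI-CCR5 cells (10^4 cells, integrated HIV promoter–LacZ reporter, in DMEM with 10% FBS) were pretreated for 4 h with 0–400 µM compound. They were then spinoculated with 100 ng CAp24 and grown with compound. After 2 days, cells were stained for β-galactosidase and blue cells counted; EC50 is a 50% drop in blue cells.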

[20] = system: Vero; assay: Cytotoxicity against african green monkey Vero cells up to 200 uM after 3 days by MTS assay; assay type: cell-based; details: chlorocebus sabaeus, 72 h
[21] = system: HeLa; assay: Cytotoxicity against human HeLa cells up to 200 uM after 3 days by MTS assay; assay type: cell-based; details: 72 h
[22] = system: Hepatitis C virus; assay: Antiviral activity against HCV 1b infected in Huh-5-2 cells assessed as inhibition of subgenomic replication; assay type: functional, organism-based; details: Hepacivirus hominis, genotype 1b
Summary of the method: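 Huh-5-2 cells carry an HCV genotype 1b subgenomic replicon (I389luc-ubi-neo/NS3-3'/5.1) with a firefly luciferase fusion. They were seeded at 7000 cells/well without G418 and allowed to adhere for 24 h. Five 5-fold dilutions starting at 100 µM were then added for 72 h at 37 °C. Luciferase signal was expressed as % of untreated cultures to give EC50. Interferon alfa 2a (500 IU) served as positive control.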

[23] = Chemical stability in culture media by HPLC; assay type: physicochemical
Summary of the method: (§5)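 Compound at an initial 0.1 mM was incubated at 37 °C in RPMI 1640 containing 10% heat-inactivated fetal calf serum. Aliquots were frozen at −80 °C and analysed by on-line precolumn-cleaning reversed-phase C18 HPLC with a TEAB/acetonitrile gradient. Decomposition half-lives were calculated.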

[24] = system: Respiratory syncytial virus; assay: Antiviral activity against RSV infected in human HeLa cells assessed as inhibition of virus-induced cytopathic effect up to 200 uM after 3 days; assay type: functional, organism-based; summary of the method: as §1
[25] = system: Vesicular stomatitis virus; assay: Antiviral activity against VSV infected in human HEL cells assessed as inhibition of virus-induced cytopathic effect up to 200 uM after 3 days; assay type: functional, organism-based
[26] = Chemical stability assessed as half life of degradation in culture media by HPLC; assay type: physicochemical; summary of the method: as §5
[27] = Stability in human CEM cells assessed as half life of degradation by HPLC; assay type: ADME, cell-based; details: CEM (CCRF-CEM) cells; summary of the method: as §4
[28] = Chemical stability assessed as half life of degradation in PBS of pH 11.5 by HPLC; assay type: physicochemical
Summary of the method: (§6)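 Compound at 0.1 mM initial concentration in buffer, incubated at 37 °C. Aliquots were taken at set times, frozen at −80 °C, then analysed by on-line cleaning-precolumn reversed-phase HPLC (C18, TEAB/acetonitrile gradient). Decomposition half-life was calculated, with products identified by co-injection with authentic samples.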

[29] = Chemical stability assessed as half life of degradation in PBS of pH 1.2 by HPLC; assay type: physicochemical; summary of the method: as §6
[30] = Chemical stability assessed as half life of degradation in PBS of pH 7.3 by HPLC; assay type: physicochemical; summary of the method: as §6

| Compound | Activity [1] | Activity [2] | Activity [3] | Activity [4] | Activity [5] | Activity [6] | Activity [7] | Activity [8] | Activity [9] | Activity [10] | Activity [12] | Activity [13] | Activity [16] | Activity [17] | Activity [19] | Activity [20] | Activity [21] | Activity [22] | Activity [24] | Activity [25] | further results |
| --- | --- | --- | --- | --- | --- | --- | --- | --- | --- | --- | --- | --- | --- | --- | --- | --- | --- | --- | --- | --- | --- |
| Cc1cn([C@H]2C[C@H](N=[N+]=[N-])[C@@H](CC[PH](=O)O)O2)c(=O)[nH]c1=O | Non-toxic | Non-toxic | inactive | inactive | inactive | inactive | Non-toxic | inactive | inactive | inactive | inactive | inactive | inactive | Non-toxic | inactive | Non-toxic | Non-toxic | inactive | inactive | inactive | Stability [11]: Stable; Stability [14]: Stable; Stability [15]: Stable; Stability [18]: Stable; Stability [23]: Stable |
| BP(=O)(O)CC[C@H]1O[C@@H](n2cc(C)c(=O)[nH]c2=O)C[C@@H]1N=[N+]=[N-] | Non-toxic | Non-toxic | inactive | inactive | inactive | inactive | Non-toxic | inactive | inactive | inactive | inactive | inactive | inactive | Non-toxic | inactive | Non-toxic | Non-toxic | inactive | inactive | inactive | half-life [26]: 3.1 h; half-life [27]: > 48 h; Stability [11]: Stable; Stability [14]: Stable; Stability [18]: Stable |
| Cc1cn([C@H]2C=C[C@@H](CC[PH](=O)O)O2)c(=O)[nH]c1=O | Non-toxic | Non-toxic | inactive | inactive | inactive | inactive | Non-toxic | inactive | inactive | inactive | inactive | inactive | inactive | Non-toxic | inactive | Non-toxic | Non-toxic | inactive | inactive | inactive | half-life [26]: 11 h; half-life [27]: 2 h; half-life [28]: > 48 h; half-life [29]: 28 h; half-life [30]: > 48 h |
| BP(=O)(O)CC[C@@H]1C=C[C@H](n2cc(C)c(=O)[nH]c2=O)O1 | Non-toxic | Non-toxic | inactive | inactive | inactive | inactive | Non-toxic | inactive | inactive | inactive | inactive | inactive | inactive | Non-toxic | inactive | Non-toxic | Non-toxic | inactive | inactive | inactive | half-life [26]: 1.6 h; half-life [27]: 3 h; half-life [28]: > 48 h; half-life [29]: 16 h; half-life [30]: 22 h |
